Legend:
Assay in all cases: Two-electrode voltage-clamp recordings, Xenopus oocytes
Assay type in all cases: cell-based
[1] = molecular target: GluN1/GluN2B F784V (Rattus norvegicus, UniProt P35439+Q00960, F784V)
[2] = molecular target: GluN1/GluN2A V783L (Rattus norvegicus, UniProt P35439+Q00959, V783L)
[3] = molecular target: GluN1/GluN2A V783D (Rattus norvegicus, UniProt P35439+Q00959, V783D); conditions: 100 μM glutamate + 3 μM glycine
[4] = molecular target: GluN1/GluN2D (Rattus norvegicus, UniProt P35439+Q62645); conditions: 100 μM glutamate + 3 μM glycine; N.E. = no effect at 10 μM TCN-201
Sequence of GluN1/GluN2D (Q62645 28-1323, other chains not shown): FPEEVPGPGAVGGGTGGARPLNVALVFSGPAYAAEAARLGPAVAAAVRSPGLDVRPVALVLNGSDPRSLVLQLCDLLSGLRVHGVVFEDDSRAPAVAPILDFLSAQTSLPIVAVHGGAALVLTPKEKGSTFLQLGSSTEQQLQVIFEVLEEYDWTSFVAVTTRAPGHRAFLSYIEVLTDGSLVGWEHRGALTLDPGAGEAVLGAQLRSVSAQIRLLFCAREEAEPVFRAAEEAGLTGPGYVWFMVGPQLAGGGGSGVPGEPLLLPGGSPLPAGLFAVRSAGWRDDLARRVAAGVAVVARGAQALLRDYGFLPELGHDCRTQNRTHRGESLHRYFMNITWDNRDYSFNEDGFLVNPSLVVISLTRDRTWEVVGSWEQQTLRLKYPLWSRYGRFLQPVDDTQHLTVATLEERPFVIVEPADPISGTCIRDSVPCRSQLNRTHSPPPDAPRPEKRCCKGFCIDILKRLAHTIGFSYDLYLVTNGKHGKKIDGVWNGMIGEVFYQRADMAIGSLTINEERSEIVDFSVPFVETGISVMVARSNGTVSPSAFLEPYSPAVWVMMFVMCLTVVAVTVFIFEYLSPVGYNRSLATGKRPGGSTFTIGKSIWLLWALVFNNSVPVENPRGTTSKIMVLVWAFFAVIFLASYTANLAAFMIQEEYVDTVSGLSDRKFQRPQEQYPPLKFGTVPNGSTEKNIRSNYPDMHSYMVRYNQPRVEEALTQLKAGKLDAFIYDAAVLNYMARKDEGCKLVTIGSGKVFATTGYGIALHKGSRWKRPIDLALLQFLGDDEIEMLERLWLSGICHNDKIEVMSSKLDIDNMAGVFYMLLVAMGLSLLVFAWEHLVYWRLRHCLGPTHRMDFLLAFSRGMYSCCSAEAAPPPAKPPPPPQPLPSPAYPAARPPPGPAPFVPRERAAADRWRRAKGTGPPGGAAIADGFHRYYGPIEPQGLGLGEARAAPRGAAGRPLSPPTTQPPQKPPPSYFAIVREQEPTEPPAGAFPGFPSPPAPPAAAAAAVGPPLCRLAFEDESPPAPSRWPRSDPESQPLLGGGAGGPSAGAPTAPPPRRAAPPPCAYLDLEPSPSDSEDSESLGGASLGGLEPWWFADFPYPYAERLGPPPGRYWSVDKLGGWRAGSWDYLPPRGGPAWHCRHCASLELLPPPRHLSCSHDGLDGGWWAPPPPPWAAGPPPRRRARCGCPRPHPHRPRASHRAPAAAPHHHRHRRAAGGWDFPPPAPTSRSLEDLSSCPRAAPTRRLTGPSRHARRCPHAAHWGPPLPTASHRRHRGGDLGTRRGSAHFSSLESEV
Method in brief: (§1)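 cRNA from linearized constructs injected into female Xenopus laevis oocytes. Two-electrode voltage clamp done 3–4 d later at 23°C, holding at −40 mV, in 90 NaCl, 1 KCl, 10 HEPES, 0.5 BaCl₂, 0.01 EDTA (mM), pH 7.4. […] Max inhibition is (control − residual at saturating compound)/control.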

[5] = molecular target: GluN1/GluN2A G786D (Rattus norvegicus, UniProt P35439+Q00959, G786D); conditions: 100 μM glutamate + 3 μM glycine
[6] = molecular target: GluN1/2A-ΔATD (Rattus norvegicus, UniProt P35439+Q00959); conditions: 100 μM glutamate plus 30 μM glycine; vs GluN1/GluN2A
[7] = molecular target: GluN1/2A-(2D S2) (Rattus norvegicus, UniProt P35439+Q00959, D675E/D715E/E790M/F680L/F708Y/G712R/G740R/G786D/H674Q/I755V/K668R/K738M/M788I/N696S/P770R/Q661T/Q703S/Q766H/Q774P/R681K/R692K/R711P/R741K/S677Y/S719Q/S758T/T663S/T706V/T722A/T793R/T797S/V718T/V783L/Y676Q/Y700D/Y754K); conditions: 100 μM glutamate + 3 μM glycine; N.E. = no effect at 10 μM TCN-201
Method in brief: as §1

[8] = molecular target: GluN1-1b/GluN2A receptors (Rattus norvegicus, UniProt P35439+Q00959); conditions: 3 μM TCN-201, 30 μM glycine; contains exon 5
Method in brief: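 Xenopus laevis oocytes (female) were injected with in vitro transcribed cRNA and recorded by two-electrode voltage clamp 3–4 d after injection at 23°C, holding at −40 mV. Voltage and current electrodes held 0.3 and 3.0 M KCl.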

[9] = molecular target: GluN1/2A-(2D ATD) (Rattus norvegicus, UniProt P35439+Q00959+Q62645, A388P/C399P/D398Q/D403T/E353D/E371T/E400V/G345N/H358N/H387Y/K346R/K368R/K374V/K377S/K394G/L348Y/N367T/N380Q/N404Q/P391S/P401D/Q356L/R360S/R386K/S384R/S395R/S397L/T351N/V365S/V389L/Y355F); conditions: 100 μM glutamate plus 30 μM glycine; vs GluN1/GluN2A
[10] = molecular target: GluN1/GluN2A G786A (Rattus norvegicus, UniProt P35439+Q00959, G786A); conditions: 100 μM glutamate + 3 μM glycine
[11] = molecular target: GluN1/GluN2A V783T (Rattus norvegicus, UniProt P35439+Q00959, V783T); conditions: 100 μM glutamate + 3 μM glycine

Sequence of GluN1/GluN2B F784V (Q00960 27-1482 F784V, other chains not shown): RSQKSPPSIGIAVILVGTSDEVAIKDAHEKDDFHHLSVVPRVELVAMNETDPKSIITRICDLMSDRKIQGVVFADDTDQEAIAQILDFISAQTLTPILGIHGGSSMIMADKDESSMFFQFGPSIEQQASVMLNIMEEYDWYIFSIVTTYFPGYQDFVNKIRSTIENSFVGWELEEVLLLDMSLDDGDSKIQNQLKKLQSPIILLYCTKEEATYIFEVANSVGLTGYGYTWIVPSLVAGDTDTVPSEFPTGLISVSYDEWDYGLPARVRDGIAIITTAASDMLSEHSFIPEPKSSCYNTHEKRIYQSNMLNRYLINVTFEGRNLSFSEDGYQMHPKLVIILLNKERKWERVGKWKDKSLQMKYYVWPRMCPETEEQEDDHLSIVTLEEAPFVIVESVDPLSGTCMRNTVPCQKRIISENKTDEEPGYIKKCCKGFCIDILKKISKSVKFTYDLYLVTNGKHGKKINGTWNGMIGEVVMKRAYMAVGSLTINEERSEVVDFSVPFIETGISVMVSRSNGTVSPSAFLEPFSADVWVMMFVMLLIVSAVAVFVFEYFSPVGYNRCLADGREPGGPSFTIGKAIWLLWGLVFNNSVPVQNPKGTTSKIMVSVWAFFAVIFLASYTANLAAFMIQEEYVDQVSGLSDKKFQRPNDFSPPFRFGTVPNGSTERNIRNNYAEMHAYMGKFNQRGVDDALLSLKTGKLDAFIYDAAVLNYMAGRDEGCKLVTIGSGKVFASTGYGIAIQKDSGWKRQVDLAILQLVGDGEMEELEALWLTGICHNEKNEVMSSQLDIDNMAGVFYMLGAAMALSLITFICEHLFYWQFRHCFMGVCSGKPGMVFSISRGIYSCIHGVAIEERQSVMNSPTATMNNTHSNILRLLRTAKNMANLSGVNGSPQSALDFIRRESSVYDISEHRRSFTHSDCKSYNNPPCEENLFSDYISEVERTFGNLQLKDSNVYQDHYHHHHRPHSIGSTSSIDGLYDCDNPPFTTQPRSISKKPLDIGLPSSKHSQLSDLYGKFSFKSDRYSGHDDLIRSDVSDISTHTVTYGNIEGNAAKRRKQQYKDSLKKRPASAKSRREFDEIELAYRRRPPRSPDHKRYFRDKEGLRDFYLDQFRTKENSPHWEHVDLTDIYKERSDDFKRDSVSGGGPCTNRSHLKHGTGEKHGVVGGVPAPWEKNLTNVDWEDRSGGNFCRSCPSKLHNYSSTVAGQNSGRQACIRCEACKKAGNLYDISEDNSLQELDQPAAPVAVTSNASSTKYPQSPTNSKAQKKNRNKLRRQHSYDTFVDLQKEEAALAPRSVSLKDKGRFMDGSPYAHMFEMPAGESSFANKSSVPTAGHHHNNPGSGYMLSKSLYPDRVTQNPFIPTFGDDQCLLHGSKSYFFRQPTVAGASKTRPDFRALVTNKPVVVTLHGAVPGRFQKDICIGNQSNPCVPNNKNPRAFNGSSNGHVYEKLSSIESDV

O=C(NNC(=O)c1ccc(CNS(=O)(=O)c2ccc(F)c(Cl)c2)cc1)c1ccccc1 [TCN-201, 3-chloro-4-fluoro-N-[(4-[(2-(phenylcarbonyl)hydrazino)carbonyl]phenyl)methyl]-benzenesulfonamide]
Kb [1]: 1.38 µM
TCN-201 activity nH ([1]; 100 μM glutamate + 3 μM glycine): 1.2
Kb [2]: 2.14 µM
TCN-201 activity Max. % inhibition [3]: 92 ± 2%
TCN-201 activity nH [3]: 1.2
TCN-201 activity IC50 [4]: did not inhibit and N.E.
TCN-201 activity Max. % inhibition [5]: 82 ± 3%
TCN-201 activity nH [5]: 1.7
Inhibition by 3 μM TCN-201 [6]: did not reduce inhibition
TCN-201 activity IC50 [7]: no inhibition was observed and N.E.
Response, % of control [8]: 49 ± 2 % of control
Inhibition by 3 μM TCN-201 [9]: did not reduce inhibition
TCN-201 activity Max. % inhibition [10]: 87 ± 3%
TCN-201 activity nH [10]: 1.8
TCN-201 activity Max. % inhibition [11]: 91 ± 1%
TCN-201 activity nH [11]: 1.5

Source: article PMC3355950 (The Journal of Neuroscience, 2012)
